Screens deposited in PubChem by several laboratories.
A selection: hits, their analogues and other compounds. The true share with any hit is near 3.6%.
BB579 growth dn: growth inhibitors of yeast BB579 in restrictive medium, primary screen, yeast lifespan-shortening project, S. cerevisiae; inhibition, % at 10 µM; AID 804, 2007; 140,000 compounds, 0.51% hits; OD615, 48 h;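 active = inhibition above a set limit, 3 SD over the mean compound inhibition, cut at about 44% in these data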
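System: Saccharomyces cerevisiae DeaD strain BB579, replicative lifespan model yeast | Buffer or medium: Restrictive glucose-based CSMM-D medium | Times: 4 h preincubation and 48 h exposure at 30 °C | Detection: OD615 turbidity measurement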
Measles CPE: compounds protecting cells from measles virus cytopathic effect, primary screen, measles RdRp inhibitor project, single point, MLSMR library, absorbance; Measles virus-infected cells, CPE protection; protection (pct of control), % at 4 µM; 140,000 compounds, 1.5% hits; in the data active = protection mostly above about 24%, no sharp cut-off; inactive = mostly below about 26%
Phagocytosis inh: inhibitors of macrophage phagocytosis, primary screen, imaging, J774A.1 cells, IgG beads; J774A.1 macrophage IgG-bead phagocytosis; inhibition, % at 5 µM; 110,000 compounds, 0.07% hits; AID 1029, 2008;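 active = inhibition above the mean of the plate negative controls plus 5 SD, cut at about 13% in these data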;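 note: phagocytic index as fraction of beads internalized from green versus red external bead signal; plate controls were DMSO negative control for no effect and cytochalasin-D positive control for full effect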
RAM inhibit: inhibitors of the yeast RAM network, primary screen, dse1pr::URA3 reporter, 5-FOA selection | S. cerevisiae dse1pr::URA3 reporter, 5-FOA growth OD615, 2 d; analog-sensitive cbk1-as2 kinase mutant strain | inhibition, % at 50 µM | 190,000 compounds, 1.8% hits | AID 868, 2007;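 active = inhibition above a set limit, 3 SD over mean compound inhibition, cut at about 8.4% in these data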;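 note: 0% = DMSO-only wells with no growth and 100% = 10 µM 1-NA-PP1 full growth; inhibition rescues growth on 5-FOA so higher OD means more RAM inhibition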
Yeast life ext: compounds extending yeast replicative lifespan, primary screen, S. cerevisiae, OD615. 130,000 compounds, 0.68% hits. S. cerevisiae growth with nicotinamide; deaD strain in restrictive glucose medium. inhibition of the nicotinamide effect, % at 10 µM;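 active = inhibition above a set limit, placed 3 SD over the median of all compounds, cut at about 26% in these data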;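 note: 0% = nicotinamide-treated wells and 100% = cells grown without nicotinamide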
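Assay system: engineered S. cerevisiae DeaD replicative-lifespan strain, galactose-grown log-phase cells; medium: restrictive CSMM-D dextrose medium; also added: nicotinamide, 1.5 mM, co-present with compound; schedule: 48 h compound exposure at 30 °C, humidified; detection: absorbance at 615 nm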
* hit, by the source's call; x = no result shown.

SMILES | BB579 growth dn | Measles CPE | Phagocytosis inh | RAM inhibit | Yeast life ext
CCCCCC(=O)N1CCN(CCN=CC2=C(O)CC(c3ccc(OC)c(OC)c3)CC2=O)CC1 (stereo not given) | -24 | 11 | -2 | 2 | 165*
CSc1c(SCc2ccccc2)cnn(-c2ccccc2)c1=O | -22 | 3 | -7 | 7 | 0
O=C(COc1cccnc1[N+](=O)[O-])NCc1ccco1 | x | x | x | 1 | x
COc1ccccc1Oc1coc2c(CN(C)C)c(O)ccc2c1=O | -1 | 1 | x | 1 | -29
COc1ccccc1-n1c(SCC(=O)NC2CCCCC2)nc2c(c1=O)SCC2 | -28 | 54* | 0 | 0 | -3
O=C(N/N=C/c1coc2ccccc2c1=O)c1cn(-c2ccccc2)nc1-c1ccccc1 | -45 | 12 | -10 | 3 | 28*
O=C(Nc1cccs1)OCCN1CCN(Cc2ccccc2)CCC1=O | -27 | 13 | x | 0 | 3
O=C(NN=C1c2ccccc2-c2ccccc21)c1cccc(Br)c1 | -21 | 8 | 1 | 4 | -4
CC(=O)O/N=C1\C(=O)N(Cc2ccc(C)cc2)c2ccccc21 | x | x | x | -2 | x
CCOc1ccc(S(=O)(=O)N(C)c2ccc(OCC(=O)NCc3ccco3)cc2)cc1 | -6 | 9 | -1 | 9.8* | -10
COc1ccc(CCNC(=O)COc2ccc(S(=O)(=O)NC3CCCCC3)cc2Cl)cc1 | -31 | 3 | -3 | 10* | 0
Cc1ccccc1C(=O)NNC(=S)NC(=O)COc1ccccc1 | 70* | 4 | 0 | 4 | 12
COc1ccc(CC(=O)n2nc(-c3ccccc3)nc2NCc2ccco2)cc1 | -3 | 2 | x | 10* | -14
Cc1ccc(NC(=O)/C(=C\c2ccc([N+](=O)[O-])cc2)NC(=O)c2ccccc2)cc1 | -16 | 1 | x | 4 | -9
Cc1ccc(C(=O)N/C(=C\c2ccccc2)C(=O)OCc2ccccc2)cc1 | -26 | 10 | -7 | 9.5* | 3
COC(=O)c1ccc(C(=O)OC)c(NC(=O)CSCc2ccc(Br)cc2)c1 | -31 | 9 | x | 11* | -2
Cc1ccc(S(=O)(=O)N2CCOCC2)cc1C(=O)Nc1ccc(S(=O)(=O)Nc2nccs2)cc1 | x | x | x | 2 | x
C=CCNC(=O)c1cc(-c2ccc(Br)cc2)on1 | -19 | 63* | -2 | 1 | -7
CCCCNS(=O)(=O)c1ccc2nc(SCC(=O)Nc3ccccc3Cl)[nH]c2c1 | -27 | 37 | -5 | 9.4* | -5
O=C(CCc1nnc(-c2ccc3c(c2)OCO3)o1)NC(c1cccnc1)C(F)(F)F (stereo not given) | x | x | x | 2 | x
NC(=O)C1CC(=O)N(c2ccc(OCc3ccc(Cl)cc3)cc2)C1 (stereo not given) | x | x | x | 1 | x
CC(=O)c1cnn(-c2ccccc2)c1C | x | x | x | 0 | x
Cc1cc2oc(C(=O)Nc3ccc(S(N)(=O)=O)cc3)c(C)c2cc1Cl | x | x | x | 0 | x
CCC(Sc1nc2c(cnn2-c2ccc(Cl)cc2)c(=O)[nH]1)C(=O)OC (stereo not given) | -17 | 7 | 0 | 4 | 3
O=C(NCCc1nnc2ccc(NCc3ccc(Cl)cc3)nn12)c1ccccc1 | x | x | x | 8.5* | x
SMILES | BB579 growth dn | Measles CPE | Phagocytosis inh | RAM inhibit | Yeast life ext
O=C(Cn1nc(-c2ccccc2)c2ccccc2c1=O)Nc1cccc(O)c1 | x | x | x | 2 | x
CO/N=C/C(=N\Nc1ccc(C)cc1)C(=O)c1ccc(OC)cc1 | -40 | 0 | 1 | 10* | 4
O=C(NC(=S)NNC(=O)c1cccs1)c1ccco1 | -16 | 2 | x | -1 | 29*
Cc1ccc2nc(-c3ccc(NC(=O)CSc4ccccc4)cc3)[nH]c2c1 | -22 | 9 | 0 | 3 | 76*
CCCCNC(=O)CSc1nc(COc2ccccc2)nc2ccccc12 | x | x | x | 3 | x
Cc1c(C(=O)Oc2cccc3ccccc23)cnn1-c1ccccc1 | -19 | 24 | 0 | 8.6* | -5
N#Cc1ccc(-n2nccc2-c2cnc3n(c2=O)CCS3)cc1 | -16 | 41* | -1 | 1 | -1
Cc1ccc(Nc2nnc(SCc3cc(=O)n4cc(C)ccc4n3)s2)cc1 | -6 | 8 | -1 | 11* | -2
Cc1ccc(NC(=S)NC2CCCCC2)cc1S(=O)(=O)N(C)C | x | x | x | 6 | x
Cc1oc(C)c2c(=O)ccc3c(c12)OC(N)=C(C#N)C3c1ccccc1Cl (stereo not given) | -44 | 6 | 2 | 8.8* | 6
COc1cc(/C=N/OCC(=O)NC2CCCCC2C)ccc1OCc1ccc(Cl)cc1 (stereo not given) | -21 | 17 | 6 | 11* | -1
Clc1ccc(OCc2nnc(SCc3nnc(-c4ccccc4)o3)o2)c(Cl)c1 | -40 | 12 | 0 | 9.6* | -10
CN1CCN(C(=O)c2ccccc2NC(=O)c2cccs2)CC1 | -18 | 45* | -1 | 1 | 0
COc1cccc(C(=O)Nc2ccc(S(=O)(=O)Nc3nccc(C)n3)cc2)c1 | -22 | 30* | -1 | 3 | -1
CC(=O)NC(=S)Nc1cccc(S(=O)(=O)NC2=NCCC2)c1 | -2 | 5 | -2 | 0 | -1
O=C(c1cccc(S(=O)(=O)Nc2cccc(C(F)(F)F)c2)c1)N1CCCCC1 | -20 | 27 | -11 | 0 | 6
COC(=O)CC1=NN(c2ccc(OC)cc2)C(=O)/C1=C\c1ccc(Cl)cc1 | -24 | 20 | -7 | 4 | 31*
CC(Sc1nc(NC(C)(C)C)nc(N(C)C)n1)C(=O)Nc1ccccc1 (stereo not given) | x | x | x | 3 | x
O=C1[C@@H]2[C@H](Cc3ccc(O)cc3)N[C@]3(C(=O)Nc4ccccc43)[C@@H]2C(=O)N1c1ccc(F)cc1 | -29 | 6 | -1 | 1 | 1
CC(OC(=O)c1ccc(S(=O)(=O)N(C)c2ccccc2)cc1)C(=O)NCCC1=CCCCC1 (stereo not given) | -15 | 20 | -2 | 8.8* | 3
CCOc1cc(C=O)ccc1OCCSc1ccc(Cl)cc1 | -6 | 6 | x | 1 | -26
CCCN(CCC)C(=O)CC(c1ccccc1)c1cc(Br)ccc1O (stereo not given) | -34 | 15 | 0 | 9.2* | 1
CC(C)(C)c1ccc(C(=O)NC(=S)NNC(=O)c2cccs2)cc1 | 67* | 1 | -4 | 1 | -5
CCOC(=O)CSc1nc2sc(C)c(C)c2c(=O)n1N | -21 | 9 | -8 | 3 | -5
COc1ccc(C(=O)c2ccc(OC)c(OC)c2)cc1OC | -48 | 6 | x | 3 | 0
Cc1ccc(NC(=O)CSCC(N)=O)cc1C | 20 | 40* | 0 | 2 | -2
O=c1c2ccccc2nc(-c2ccc(Cl)c(Cl)c2)n1O | -17 | 11 | -1 | 0 | 76*
Cc1cc(C)cc(Nc2nc3ccccc3c(=O)[nH]2)c1 | x | x | x | 2 | x
COc1ccc(C(=O)Oc2c(C)occc2=O)cc1OC | -47 | 48* | -2 | 1 | 3
